A short description of data set [1]: Cytotoxicity against human Detroit 551 cells after 48 hrs by MTT assay. The data set is classed as cell-based. The procedure, abridged:
(§1)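 Cells grown in DMEM with 10% FBS at 37 °C and 5% CO2, seeded at 5 × 10^3 per well and allowed 24 h before drug. Serial dilutions from DMSO stocks applied for 48 h. MTT (2 mg/mL in PBS) added for 2 h, formazan dissolved in DMSO, absorbance read at 570 nm. GI50 interpolated by linear regression from at least three points in the 20-80% range; three independent experiments.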
In general terms: Tetrazolium assays rely on reduction of a dye to a coloured formazan, in cell work by metabolically active cells.

The next data set deals with T1, DNA topoisomerase 1 (Homo sapiens, UniProt P11387).
T1 sequence (P11387 whole entry): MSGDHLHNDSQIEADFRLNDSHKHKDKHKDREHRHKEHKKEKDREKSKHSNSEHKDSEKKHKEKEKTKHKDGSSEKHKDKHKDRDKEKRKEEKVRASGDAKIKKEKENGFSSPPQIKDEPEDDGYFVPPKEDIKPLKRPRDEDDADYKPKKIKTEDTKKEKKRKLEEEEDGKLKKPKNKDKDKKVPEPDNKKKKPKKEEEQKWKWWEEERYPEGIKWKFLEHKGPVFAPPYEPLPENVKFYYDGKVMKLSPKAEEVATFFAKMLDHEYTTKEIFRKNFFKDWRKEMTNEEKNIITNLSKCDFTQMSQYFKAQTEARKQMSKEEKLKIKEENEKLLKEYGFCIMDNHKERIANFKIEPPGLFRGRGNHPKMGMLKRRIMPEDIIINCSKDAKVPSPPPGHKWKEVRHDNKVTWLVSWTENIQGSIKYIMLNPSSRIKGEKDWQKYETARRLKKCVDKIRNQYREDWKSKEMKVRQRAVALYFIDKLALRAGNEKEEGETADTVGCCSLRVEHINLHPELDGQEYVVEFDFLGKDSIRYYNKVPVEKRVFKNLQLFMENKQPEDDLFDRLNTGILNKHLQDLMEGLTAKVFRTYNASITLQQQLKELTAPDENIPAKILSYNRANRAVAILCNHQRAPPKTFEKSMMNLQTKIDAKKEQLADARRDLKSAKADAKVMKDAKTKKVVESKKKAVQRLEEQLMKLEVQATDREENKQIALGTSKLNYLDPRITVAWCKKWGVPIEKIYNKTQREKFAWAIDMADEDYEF
Nature of the data set: Inhibition of human topoisomerase 1 assessed as decrease in pBR322 mobility on agarose gel by electrophoresis. The procedure, abridged:
(§2)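 Enzyme preincubated with compound before DNA addition; reaction run 30 min at 37 °C and stopped with SDS. Products resolved on 1% agarose, stained with ethidium bromide, quantified by densitometry.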

Data set [2] in a line: Cytotoxicity against human SKHep cells after 48 hrs by MTT assay. The data set is classed as functional. The procedure, abridged:
as §1

For a further data set, the system named is PC-3. As to the kind of experiment: Cytotoxicity against human PC3 cells after 48 hrs by MTT assay. The data set is classed as functional. Conditions: PC-3, 48 h. The procedure, abridged:
as §1

Data set [3] has as its system SAS. As to the kind of experiment: Cytotoxicity against human SAS cells after 48 hrs by MTT assay. The data set is classed as functional. The procedure, abridged: as §1
The species entered for another data set is Homo sapiens. Nature of the data set: Inhibition of human topoisomerase 2 assessed as decrease in pBR322 mobility on agarose gel at 10 uM by electrophoresis. The procedure, abridged:
as §2

The nature of data set [4]: Cytotoxicity against human BT-483 cells after 48 hrs by MTT assay. The data set is classed as functional. The settings on record: BT-483, 48 h. The procedure, abridged: as §1
Data set [5] deals with HeLa. Nature of the data set: Cytotoxicity against human HeLa cells after 48 hrs by MTT assay. The data set is classed as functional. The procedure, abridged:
as §1

A short description of data set [6]: Inhibition of human topoisomerase 2 assessed as decrease in pBR322 mobility on agarose gel by electrophoresis. The procedure, abridged: as §2
The target in data set [7] is T2, DNA topoisomerase 1 (Homo sapiens) (UniProt P11387).
T2 sequence (whole entry): T1 sequence (P11387 whole entry)
As to the kind of experiment: Inhibition of human topoisomerase 1 assessed as decrease in pBR322 mobility on agarose gel at 10 uM by electrophoresis. The procedure, abridged:
as §2

In another data set the test system is A549. As to the kind of experiment: Cytotoxicity against human A549 cells after 48 hrs by MTT assay. Conditions: A549, 48 h. The data set is classed as functional. The procedure, abridged:
as §1

Data set [8] concerns HeLa. As to the kind of experiment: Selectivity index, ratio of IC50 for human Detroit 551 cells to IC50 for human HeLa cells. The data set is classed as functional.
In data set [9] the test system is Detroit 551. Nature of the data set: Selectivity index, ratio of IC50 for human Detroit 551 cells to IC50 for human SKHep cells. The data set is classed as functional.
Data set [10] concerns Detroit 551. As to the kind of experiment: Selectivity index, ratio of IC50 for human Detroit 551 cells to IC50 for human PC3 cells. The data set is classed as functional.
The test system of data set [11] is Detroit 551. As to the kind of experiment: Selectivity index, ratio of IC50 for human Detroit 551 cells to IC50 for human A549 cells. The data set is classed as functional.
Data set [12] has as its system Detroit 551. As to the kind of experiment: Selectivity index, ratio of IC50 for human Detroit 551 cells to IC50 for human BT-483 cells. The data set is classed as functional.
The test system of data set [13] is SAS. Nature of the data set: Selectivity index, ratio of IC50 for human Detroit 551 cells to IC50 for human SAS cells. The data set is classed as functional.

Experimental findings from ChEMBL document CHEMBL1240482, “Synthesis and antiproliferative evaluation of certain indeno[1,2-c]quinoline derivatives. Part 2” (J Med Chem, 2010) are described below.

What is called IC50 is the midpoint of a concentration-inhibition curve. In general, inhibition refers to the relative decrease from the control value, in per cent.

Structures are written as SMILES.

In data set [1], `COc1ccc2c(c1)/C(=N\OCCN1CCCCC1)c1c-2c(=O)[nH]c2ccccc12` gave a GI50 at 48 h of 7.5 µM. For the same compound, the IC50 on DNA topoisomerase 1 is greater than 100 µM.
`COc1ccc2c(c1)/C(=N\OCCN1CCOCC1)c1c-2c(O)nc2ccccc12`: the GI50 is 10.4 µM in data set [2]; 13.6 µM in the data set on PC-3; 16.5 µM in the data set on SAS [3]; 6.04 µM in data set [4]; 5.02 µM in the data set on HeLa [5] (read-out: GI50); 5.01 µM in the data set on HeLa [5] (read-out: pGI50 (converted)). This compound also registered a GI50 with A549 greater than 30 µM. The inhibition (in the data set listed under Homo sapiens; in data set [7]) was 0% in each case. Further, the IC50 (at DNA topoisomerase 1; in [6]) was greater than 100 µM in each case.
Take `COc1cccc2c1C(=O)c1c(O)c3c(c(O)c1C2=O)C[C@@](O)(C(=O)CO)C[C@@H]3O[C@H]1C[C@H](N)[C@H](O)[C@H](C)O1` [DOXORUBICIN]: the values for the inhibition (in the data set filed under Homo sapiens; in [7]) were 85% and 35%, respectively. In data set [6], the half-maximal inhibitory concentration (IC50) worked out at 1.9 µM.
Consider `COc1ccc2c(c1)/C(=N\O)c1c-2c(N2CCNCC2)nc2ccccc12`, for which, in the data set with HeLa [5] (read-out: pGI50 (converted)), the GI50 was 2.34 µM.
For `COc1ccc2c(c1)/C(=N\OCCN1CCOCC1)c1c-2cnc2ccccc12`, the GI50 in data set [2] was 20.8 µM; in the data set on PC-3 it was 7.81 µM; in the data set with SAS [3], 15.7 µM; in data set [4], 10.2 µM; in the data set with HeLa [5] (read-out: GI50), 16.9 µM; with HeLa [5] (read-out: pGI50 (converted)) it was 17 µM. The GI50 in the data set on A549 is 28.2 µM. The inhibition (in the data set filed under Homo sapiens; in data set [7]) was 0% each time. For the same compound, the 50% inhibitory concentration (IC50) (on DNA topoisomerase 1; in data set [6]) was greater than 100 µM throughout.
Take `CC[C@@]1(O)C(=O)OCc2c1cc1n(c2=O)Cc2cc3ccccc3nc2-1` [CAMPTOTHECIN]: the GI50 at 48 h in data set [1] turned out to be 0.99 µM. In the data set filed under Homo sapiens, the inhibition was 0%. Moreover, the values for the GI50 (in data set [4]; with HeLa [5] (read-out: GI50)) were 1.03 µM and 0.08 µM, respectively. For the same compound, in data set [6], the IC50 is greater than 100 µM.
In the case of `COc1ccc2c(c1)/C(=N\O)c1c-2cnc2ccccc12`, the GI50 in data set [2] is 8.42 µM; with PC-3 it was greater than 30 µM; in the data set with SAS [3], greater than 30 µM; in data set [4], greater than 30 µM; in the data set on HeLa [5] (read-out: GI50), 11.4 µM; in the data set with HeLa [5] (read-out: pGI50 (converted)), 11.5 µM. Further, in the data set on A549, the GI50 is greater than 30 µM.
On to `COc1ccc2c(c1)C(=O)c1c-2cnc2ccccc12`, for which the GI50 in [2] is greater than 30 µM; in the data set on PC-3 it was greater than 30 µM; in the data set with SAS [3] it was greater than 30 µM; in data set [4], greater than 30 µM; in the data set on HeLa [5] (read-out: GI50), 17.2 µM; in the data set with HeLa [5] (read-out: pGI50 (converted)), 17.4 µM. In the data set on A549, this compound came in with a GI50 of 13.5 µM. In addition, the inhibition (in the data set listed under Homo sapiens; in [7]) was 0% each time. Further, the IC50 (on DNA topoisomerase 1; in [6]) was greater than 100 µM throughout.
Regarding `COc1ccc2c(c1)/C(=N\OCCCN(C)C)c1c-2cnc2ccccc12`, the GI50 in [2] was 1.07 µM; in the data set on PC-3 it was 5.65 µM; in the data set on SAS [3] it was 6.1 µM; in data set [4] it was 0.93 µM; with HeLa [5] (read-out: GI50) it was 1.11 µM; with HeLa [5] (read-out: pGI50 (converted)) it was 1.12 µM. In the data set with A549, this compound showed a GI50 of 1.83 µM. The RatioGI50 is 3.11 with HeLa [8]; 3.22 with Detroit 551 [9]; 0.61 in the data set on Detroit 551 [10]; 1.89 in the data set with Detroit 551 [11]; 3.71 in the data set with Detroit 551 [12]; 0.57 in the data set with SAS [13]. Moreover, in data set [1], the GI50 at 48 h worked out at 3.45 µM. For the same compound, the inhibition in the data set filed under Homo sapiens came to 75%; in data set [7], 5%. The values for the half-maximal inhibitory concentration (IC50) (on DNA topoisomerase 1; in data set [6]) were 40 µM and 13.2 µM, respectively.
Take `COc1ccc2c(c1)/C(=N\OCCCN(C)C)c1c-2c(=O)[nH]c2ccccc12`: in [1], the GI50 at 48 h was 2.09 µM. Also, the IC50 on DNA topoisomerase 1 was greater than 100 µM.
